Measurements from the EternaBench riboswitch data.

Test system: MS2 coat protein
Experiment: apparent Kd, MS2 coat protein; higher = weaker binding; RNA-MaP array; FMN 200 µM where present
Method in brief: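 The apparent Kd is the median of filtered binding-curve fits, one per cluster, to green signal normalised to red-channel RNA signal and control-cluster median Fmax. The clusters were on Illumina sequencing chips, and stalled E. coli RNA polymerase had transcribed the designs on them. Titration used SNAP-549-labelled MS2 coat protein from 0.7 or 1.5 nM, doubling to 3 µM, without and then with constant ligand, in 100 mM Tris-HCl pH 7.5, 80 mM KCl, 4 mM MgCl2, BSA, DTT, yeast tRNA and Tween-20.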

[1] = designed as: OFF switch for flavin mononucleotide, no ligand
[2] = ligand present: flavin mononucleotide, designed as: OFF switch for flavin mononucleotide
[3] = designed as: ON switch for flavin mononucleotide, no ligand
[4] = ligand present: flavin mononucleotide, designed as: ON switch for flavin mononucleotide

Row | Sequence | apparent Kd [1] [nM] | apparent Kd [2] [nM] | apparent Kd [3] [nM] | apparent Kd [4] [nM]
1 | GCUAUUACAGGAUAUCGUUGUUAUAACAUGAGGAUCACCCAUGUUCGGCUCGUGAUCCAGCGAGAAGGGUGGACGC | 71.7 | 73 |  | 
2 | UCGAUGCUAGGAUAUACGUAUACCUCCACCGUUGAUUCCUAACAUGAGGAUCACCCAUGUAGAAGGAGCAUCUA | 23.8 | 23.6 |  | 
3 | UCAUUUAAUACAGGAUAUGUUAGUAUACAGUAGAUUGGUUAUAACAUAAUAACAGAAGGGUAGAACAUGAGGAUCACCCAUGUA |  |  | 86 | 64.6
4 | AAUUCAAACAGAGGAUAUUGUUUAUCUCUAUUGCAAGAAGGCUGAUCUUACUACUUACUUAUGAAACAUGAGGAUCACCCAUGU |  |  | 36.6 | 31.8
5 | CUUUUGUGAGGAUAUUAGUAGUAAAUAAAUAAAUUUACUACUGAGAAGGCACAUGAGGAUCACCCAUGUUCCUC | 36.7 | 328 |  | 
6 | AUGCCUAAUGAGAAGGUGUAUAUAAAUUAUAUACAAGGAUAUCGGUCAAGCAUGAAAACAUGAGGAUCACCCAUGUUAAGGCAU |  |  | 7.57 | 6.36
7 | UUAUGCUUUGAGAAGGUACAAACUACAUAUUGCGCACAUGAGGAUCACCCAUGUUGGUGAAUAAGUAAGGAUAUUAGACUGUGC | 133 | 102 |  | 
8 | GUUUCACAUGAGGAUCACCCAUGUGAGGAUAUGGAUUUGUUAACCGUAGUUAAUAGAUCCAGAAGGCGCGUGAU | 62.4 | 68.2 |  | 
9 | AGCAUGUAAGGAUAUGUAACGCGGCUUUCAUUCGCCGUCCCACAGAAGGUACAUGAGGAUCACCCAUGUGCUCC | 38.1 | 87.6 |  | 
10 | UGUUGUAUUACAGGAUAUCUAUGAUUUUUAUUAAGAGAAGGGUAUUCACAUGAGGAUCACCCAUGUAUAUACGAGGAAGUUGUG |  |  | 35.2 | 36
11 | CAAGGGUUAGGAUAUGGACGCUUAUAUUUGUAGCGGCGAAGCCAGAAGGAACAUGAGGAUCACCCAUGUUGGGA | 60.4 | 108 |  | 
12 | GCUGCAUAGGCAGGAUAUGCAAGAAUUGAAAUAAAAUAUAAUAAAUGAACAUGAGGAUCACCCAUGUAGAAGGGCCUGUGCAGU | 20.8 | 21.4 |  | 
13 | GUGGUACAUGAGGAUCACCCAUGUUAGGAUAUCGCGUGAGGUAAAACUUACACACACACGAGAAGGGACGUCUU | 45.9 | 41 |  | 
14 | AAUAAUUAGUAAGGAUAUACUAGUGGUUAGCUUGUAGAAGGUACAGUCUUAUGUAUAACAAAUUAACAUGAGGAUCACCCAUGU |  |  | 10.6 | 8.19
15 | AAAUCGGUAGGAUAUACGAUUUGGUACUAGACCGAGGAACCACAUGAGGAUCACCCAUGUAGAAGGACCAGAUA | 20.7 | 13.9 |  | 
16 | UAGUUAUUCACAGGAUAUCGCCUCUUAUUACAUGAGGAUCACCCAUGUUUAUUUUGUUACAUGUUCGAGAAGGGUGUAGCCGUU | 345 | 375 |  | 
17 | UUUAUUUAGGCAGGAUAUACAUGUAUAUAUAUUUCUUUAUAUCUUAUUACAUGAGGAUCACCCAUGUAGAAGGGCCUUAUUAUA | 17.3 | 23.6 |  | 
18 | AGCAAGUUUACAUGAGGAUCACCCAUGUUUUUUAGGGUUAUCAGAAGGUACAUUUUGAGAUAGAGUAAGGAUAUGAUAUAUGCG |  |  | 169 | 55
19 | GUUGCAAAUGAGAAGGCGAUCAUGAAACAUGAUCGAGGAUAUCAUGUUUACAUGAGGAUCACCCAUGUAUGGGUAUAUUGCAGC |  |  | 402 | 22.2
20 | CGCUUCUUAGUCAGGAUAUUGUCUGCACAGGGUAGUAAGAAGGGACAUGAGGAUCACCCAUGUAUAACGGUACC | 51.8 | 49.1 |  | 
21 | UGUUGUUCAGGAUAUGAUGUUUUAUACAUGAGGAUCACCCAUGUGGGUCCUGAUUUGGCGUCAGAAGGGAAUGUUG | 108 | 222 |  | 
22 | GGAGCACGCACAGGAUAUCCGGCGGCGCUCGUCGGAGAAGGGUGACAUGAGGAUCACCCAUGUACGUGCAACUCAGUUUGAGUG |  |  | 95.6 | 40.4
23 | CUAUAUUAGUAGAAGGACGGAGAGUAUGUAGUCGUAGGAUAUACAUAAGACAUGAGGAUCACCCAUGUGUGUAUGUUGGGUAUG | 9.66 | 8.03 |  | 
24 | CAGAACGUCUGAUGAGACCCGCGGCAGGAUAUGCCUGACGUGGACAUGAGGAUCACCCAUGUAAGGCAGAAGGGCCGUUCAGUG | 23 | 95.5 |  | 
25 | AGCUACGUUUCGUAGCAGUGUCAUCGAGAAGGCUCAUAUACAUGAGGAUCACCCAUGUUAACAUGGGAGGAUAUCGAUGAUACA |  |  | 50.2 | 6.64
26 | AGUAUACAUGAGGAUCACCCAUGUCUGUAACGGACAGGAUAUGCGUUGCAUCACUGUAAUGCAGAAGGGUCCUGUA |  |  | 296 | 45.2
27 | CAGCGCUGUUGAGAGGAUAUGCGGUGAUGGACAUGAGGAUCACCCAUGUUAGCGACAGCAUUACGGUAGAAGGCUCCACAGCUGC |  |  | 22.9 | 13.8
28 | CUAGCAACAUGAGGAUCACCCAUGUAGGAUAUCGCUAUUGUAAUCAUGAAACAUGAUUACAAUAGCGAGAAGGACAUAUGCUAC | 9.59 | 11 |  | 

Row | Sequence | apparent Kd [1] [nM] | apparent Kd [2] [nM] | apparent Kd [3] [nM] | apparent Kd [4] [nM]
29 | GUCAAAACCAUACUGGUCGACGGUCAGGAUAUACAUGAGGAUCACCCAUGUGCUAUUGAUACUAUGUAGAAGGGACCCACCGCA | 16.2 | 30 |  | 
30 | ACUACUUACUAGGAUAUCAGAGUCGAAAGACUCUGAGAAGGAGUAACAUGAGGAUCACCCAUGUGUCCUAUAGU | 17.9 | 29.4 |  | 
31 | CGGUCACAUGAGGAUCACCCAUGUACCUACGCGAUGAAGUCGCAGGAUAUCCAUUACUUUACGUAGGAGAAGGGUGACGCUCGC |  |  | 51.1 | 34
32 | CUCUCGCGAGGAUAUGAUUUAAGUAACAUGAGGAUCACCCAUGUUUUUCCGUUGUUAUGUUCAGAAGGCGCGUGAU | 44.2 | 84.3 |  | 
33 | ACGCAACAUGAGGAUCACCCAUGUGAGGAUAUGUAAAUAGUAAACAAAUAGGAAAUGAACAGAAGGCACACCGG | 33.8 | 46 |  | 
34 | AUAUGAAAGAUAGGAUAUACUGAGGUUGAAUGGGUAGAAGGAUCGAUAGUGGAGAAGACAUGAGGAUCACCCAUGUUGUGGAUU |  |  | 656 | 237
35 | GUCCUCAGCGAGGAUAUCGGGCGGGUUUUUGUUUGAGAAGGCGUGACAUGAGGAUCACCCAUGUGGCGCGUGGG | 51.2 | 82.3 |  | 
36 | AGGCGAGUAGGAUAUGCGUAUUUACAGGAAAGCUGGAUGGUACAUGAGGAUCACCCAUGUAGAAGGGCUCUGAA | 21.2 | 19.4 |  | 
37 | CUAUUCCGAGGAUAUACAUGAGGAUCACCCAUGUCGGGCCUCUGCGUUUAGCGCGAAAGUAGAAGGUGGGUUUC | 34.5 | 33.6 |  | 
38 | GCACGAGACUAAGGAUAUGGAGUGUCUACAUUAAACAUGAGGAUCACCCAUGUAGAGAGUAUGAUUCAGAAGGUAGAGACGUGC |  |  | 53.6 | 25.2
39 | CAUGUCCUCACAGGAUAUGCAAUGUAUUUCAUUGCAGAAGGGUGAAUACAUGAGGAUCACCCAUGUGGACAUGAUAUAUUUAAG |  |  | 880 | 76.6
40 | CCGGCUGCCGUGAGGAUAUGCCCGCGCGCCCGCGGGCAGAAGGCACAUGAGGAUCACCCAUGUCCUGCGGUCCC | 17.4 | 19.9 |  | 
41 | UUGUUCUGAGGAUAUACAUGAGGAUCACCCAUGUGUUUCUGCUUGGUGUCUUGCGUUUGUAGAAGGCUGUUCUC | 26.5 | 28 |  | 
42 | GUCGGAAACGACAAGUAGCAAUCGGAGGAUAUUCAUGAAAACAUGAGGAUCACCCAUGUAAAUUGGGAGAAGGCCGAUUGCUAC |  |  | 91.6 | 8.48
43 | GUCAGCUCGUGAGGAUAUACAACACUGCUUCGGCAGAGUAUUAAGAUCACAUGAGGAUCACCCAUGUAGAAGGCACGAGCUGAU | 10.3 | 117 |  | 
44 | AAUUCGUUCUAGAAGGUGCAUUUGUUAAACGUGCAAGGAUAUAGACAUGAGGAUCACCCAUGUCUAUGAGACAUCGGCCUCCUG | 5.33 | 8.23 |  | 
45 | UGUCGGAGCAGAGGAUAUUACAUGAGGAUCACCCAUGUAUGAACCAAUAGCUGGAAACAGCGAUGUAAGAAGGCUGCUCCGACA | 10.2 | 124 |  | 
46 | GUAGCUAUUAAAGGAUAUUCAUACCGGAGACGGACAUGAGGAUCACCCAUGUGGCGAAAGCCUUGGGAGAAGGUUAUUAGCUAC |  |  | 452 | 17.7
47 | GGUAGAGAGCAGGAUAUCUUGGGUAAGUAUCGUAGAGAAGGGCUCACAUGAGGAUCACCCAUGUGGUCCUAGAU | 12.1 | 24.8 |  | 
48 | ACUAAACGAGGAUAUACUGACAGGCCUCAAACAUACAUCAAACAUGAGGAUCACCCAUGUAGAAGGCGUAAACU | 34.5 | 25.1 |  | 
49 | CUGGUUGUCGUAGGAUAUGUAGGAUAUUCCUACAUGAGGAUCACCCAUGUUCGCAUGGAAGAAGGACAGAAGGACGAUGACCAU |  |  | 1020 | 9.16
50 | CUAUCGUUGCAGAAGGUUAAAUAAUUUCUCAUCAUGUUUACAUGAGGAUCACCCAUGUAUUUGUUGAAGGAUAUGCAAGUGUUG | 8.67 | 7.92 |  | 
51 | AACGGGUGGGUAGGAUAUGGCUAUGUCUCAUUGCUAGAAGGGCCAGCUGCUACAUGAGGAUCACCCAUGUCGUAGUGCACCCAG |  |  | 72.4 | 40.3
52 | AGAUUUGUACAUGAGGAUCACCCAUGUUAAUAGGUGUUUGUCAGAAGGCAUUAAUAGAGAUUUAAUGAGGAUAUGAAUUUACAA |  |  | 58.2 | 28.9
53 | UUAAUUAACAAGAAGGCAUACAUGAGGAUCACCCAUGUUGUACAUGGAUAAUGAGGAUAUUGCUAAUACAUGAGGAUCACCCAU | 36.5 | 34.3 |  | 
54 | GUGUAGAUAGGAUAUGCGUGAGUCUAGCGAAGCUAGAUUCUACAUGAGGAUCACCCAUGUAGAAGGGUCUACAC | 17.2 | 18.5 |  | 
55 | UUUAUGUGAGGAUAUAGUACUCCUUCUAUUAUUUUUGAGUACUAGAAGGCACAUGAGGAUCACCCAUGUAGUAC | 22.5 | 48.6 |  | 
